The results in this text go back to ChEMBL document CHEMBL2029280, “3-fluoro- and 3,3-difluoro-3,4-dideoxy-KRN7000 analogues as new potent immunostimulator agents: total synthesis and biological evaluation in human invariant natural killer T cells and mice” (2012).

For assay [1], the system named is Namalwa. Put plainly: Activation of Namalwa cell expressing CD1D-TCR in human MAD11 cells assessed as TH2-mediated IL-13 secretion after 48 hrs by ELISA relative to KRN7000. The format is functional, cell-based. The method in brief: (§1)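 The hCD1d-transduced HeLa or Namalwa presenting cells were plated at 7500/well and pulsed overnight at 37 °C with increasing glycolipid concentrations in DMSO, then washed. 15000 sorted human iNKT cells were added without IL-2 for 48 h at 37 °C. IL-13 in supernatant was measured by ELISA, minus background without glycolipid. Triplicate mean ± SD, with KRN7000 as reference.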

For assay [2], the system named is Mus musculus. The assay can be described thus: Induction of CD1D-TCR-dependent NKT cell activation in C57BL/6J mouse assessed as TNF-alpha production at 100 ug/kg, ip relative to KRN7000. The format is functional. The method in brief: (§2)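 Female C57BL/6J mice, 6–8 weeks old, given 100 μg/kg glycolipid ip in 0.1 mL of 10% DMSO in 0.9% NaCl. Sera collected at several time points after injection; six mice per time point. Serum IFN-γ, IL-4 and TNF-α measured by ELISA. Time courses compared as area under the curve against KRN7000.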

Assay [3] relates to MAD11. The assay can be described thus: Activation of Hela cell expressing human CD1D-TCR in human MAD11 cells assessed as TH1-mediated TNFalpha secretion after 6 hrs relative to control. The format is cell-based. The method in brief:
(§3)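 Human CD1d-transduced HeLa or Namalwa cells, 30000/well, incubated overnight at 37 °C with graded glycolipid (DMSO), washed twice, then cocultured 6 h at 37 °C with 15000 Vα24+/Vβ11+ human iNKT cells in RPMI without IL-2. TNF-α in cell-free supernatant measured by WEHI 164 cytotoxicity (MTT). No-glycolipid background subtracted. Mean of triplicates; at least 3 experiments.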

The subject of assay [4] is MAD11. The assay can be described thus: Activation of Hela cell expressing human CD1D-TCR in human MAD11 cells assessed as TH2-mediated IL-13 secretion after 48 hrs by ELISA relative to KRN7000. The format is functional, cell-based. The method in brief:
as §1
A general note: An ELISA detects its analyte on a solid surface through an enzyme-linked reagent.

In assay [5] the test system is Mus musculus. The assay can be described thus: Induction of CD1D-TCR-dependent NKT cell activation in C57BL/6J mouse assessed as IFN-gamma production at 100 ug/kg, ip measured after 8 hrs relative to KRN7000. The format is functional. The method in brief:
as §2

Assay [6] deals with Mus musculus. The assay can be described thus: Induction of CD1D-TCR-dependent NKT cell activation in C57BL/6J mouse assessed as ratio of IFNgamma/IL-4 production at 100 ug/kg, ip relative to KRN7000. The format is functional. The method in brief: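 Female C57BL/6J mice, 6–8 weeks old, received 100 μg/kg ip in 0.1 mL of 10% DMSO/0.9% NaCl. Serial serum samples were taken, six mice per time point. IFN-γ and IL-4 were measured by ELISA, and the ratio of AUC IFN-γ to AUC IL-4 was computed.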

In assay [7] the test system is Mus musculus. The assay can be described thus: Induction of CD1D-TCR-dependent NKT cell activation in C57BL/6J mouse assessed as IL-4 production at 100 ug/kg, ip relative to KRN7000. The format is functional. The gist of the method: as §2
Assay [8] has as its system Namalwa. Put plainly: Activation of Namalwa cell expressing CD1D-TCR in human MAD11 cells assessed as TH1-mediated IFN-gamma secretion after 6 hrs by ELISA relative to KRN7000. The format is cell-based. The method in brief:
(§4)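 APCs (hCD1d-transduced HeLa or Namalwa) plated 30000/well, loaded overnight at 37 °C with glycolipid titration in DMSO, washed twice. Vα24/Vβ11-sorted human iNKT line (15000 cells, no IL-2) added for 6 h at 37 °C. Supernatant IFN-γ measured by ELISA. No-glycolipid background subtracted. Mean of triplicates, SD shown. KRN7000 reference; untransduced APCs as negative control.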

The test system of assay [9] is MAD11. The assay can be described thus: Activation of Hela cell expressing human CD1D-TCR in human MAD11 cells assessed as TH1-mediated IFN-gamma secretion after 6 hrs by ELISA relative to KRN7000. The format is cell-based. The gist of the method: as §4
Assay [10] relates to Namalwa. The assay can be described thus: Activation of Namalwa cell expressing CD1D-TCR in human MAD11 cells assessed as TH1-mediated TNFalpha secretion after 6 hrs relative to control. The format is cell-based. The method in brief: as §3
Assay [11] deals with Mus musculus. Put plainly: Induction of CD1D-TCR-dependent NKT cell activation in C57BL/6J mouse assessed as IFN-gamma production at 100 ug/kg, ip relative to KRN7000. The format is functional. The method in brief: as §2

Each structure is given as a SMILES string. Active and inactive are the calls of the source. The rule behind the calls is not given here.

Consider `CCCCCCCCCCCCCCCCCCCCCCCCCC(=O)N[C@@H](CO[C@H]1O[C@H](CO)[C@H](O)[C@H](O)[C@H]1O)C(F)(F)CCCCCCCCCCCCCCC`, for which the result with Namalwa [1], with MAD11 [3], in the assay with MAD11 [4], in the assay on Mus musculus [5], with Namalwa [8] and with MAD11 [9] was Active. Besides, in the assay with Namalwa [10], the result was Active. The Activity in the assay with Mus musculus [2] came to 32%. For the same compound, the Ratio in the assay with Mus musculus [6] was determined as 1.31; in the assay on Mus musculus [7], 0.35.
Consider `CCCCCCCCCCCCCCCCCCCCCCCCCC(=O)N[C@@H](CO[C@H]1O[C@H](CO)[C@H](O)[C@H](O)[C@H]1O)[C@H](F)CCCCCCCCCCCCCC`, for which the outcome with Namalwa [1], in the assay on MAD11 [3], in the assay on MAD11 [4], in the assay on Namalwa [8], in the assay on MAD11 [9] and in the assay with Namalwa [10] was Active. Besides, the Activity turned out to be 23% in the assay on Mus musculus [2] and 30% with Mus musculus [5]. Moreover, the results for the Ratio in the assay with Mus musculus [6] and in the assay with Mus musculus [7] were 0.78 and 0.35, respectively.
Regarding `CCCCCCCCCCCCCCCCCCCCCCCCCC(=O)N[C@H](CCCCCCCCCCCCCCC)CO[C@H]1O[C@H](CO)[C@H](O)[C@H](O)[C@H]1O`, the outcome in the assay on Namalwa [1], in the assay on MAD11 [3], with MAD11 [4], in the assay on Namalwa [8], in the assay on MAD11 [9] and in the assay with Namalwa [10] was Active. Further, the results for the Activity in the assay on Mus musculus [2] and with Mus musculus [11] were 40% and 70%, respectively. The Ratio with Mus musculus [6] was found to be 1.86; in the assay on Mus musculus [7] it was 0.35.
As to `CCCCCCCCCCCCCCCCCCCCCCCCCC(=O)N[C@@H](CO[C@H]1O[C@H](CO)[C@H](O)[C@H](O)[C@H]1O)[C@H](O)[C@H](O)CCCCCCCCCCCCCC`, the outcome in the assay with Namalwa [1], in the assay with MAD11 [3], in the assay on MAD11 [4], in the assay on Namalwa [8], with MAD11 [9] and in the assay on Namalwa [10] was Active.
